Test results: the M2OR odorant receptor database

Experiments:
Conditions in all cases: stereoisomer not certain
[1] = biological target: T1, UniProt A2ATE5
T1 sequence (whole entry): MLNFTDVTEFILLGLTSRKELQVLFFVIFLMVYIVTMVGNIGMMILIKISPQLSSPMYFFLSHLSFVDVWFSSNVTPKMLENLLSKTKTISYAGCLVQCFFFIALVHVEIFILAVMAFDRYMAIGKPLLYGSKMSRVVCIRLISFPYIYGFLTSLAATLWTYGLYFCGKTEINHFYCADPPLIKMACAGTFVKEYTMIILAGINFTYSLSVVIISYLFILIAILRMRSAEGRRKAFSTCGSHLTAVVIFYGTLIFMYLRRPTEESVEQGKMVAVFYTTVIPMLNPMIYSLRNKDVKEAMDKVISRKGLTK
Procedure, shortened: (§1)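 Transient luciferase assays in mammalian cell lines were common, though methods varied by source. The values come from published papers and their supplementary material, with extra details from the original authors when needed. Responsive refers to a measured signal the original authors judged statistically different from baseline, and non-responsive (inactive) to the remainder.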

[2] = biological target: T2, UniProt A2AVB0
T2 sequence (whole entry): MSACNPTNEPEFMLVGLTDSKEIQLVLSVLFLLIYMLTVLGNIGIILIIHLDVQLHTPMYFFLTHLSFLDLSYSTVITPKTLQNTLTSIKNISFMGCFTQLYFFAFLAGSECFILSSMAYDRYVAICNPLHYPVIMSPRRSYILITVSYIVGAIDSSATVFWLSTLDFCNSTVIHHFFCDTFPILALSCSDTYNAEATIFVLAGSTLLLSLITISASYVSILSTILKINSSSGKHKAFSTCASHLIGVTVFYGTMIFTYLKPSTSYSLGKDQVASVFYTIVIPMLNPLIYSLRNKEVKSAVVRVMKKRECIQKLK
Procedure, shortened: as §1

[3] = biological target: T3, UniProt A2AVB5
T3 sequence (whole entry): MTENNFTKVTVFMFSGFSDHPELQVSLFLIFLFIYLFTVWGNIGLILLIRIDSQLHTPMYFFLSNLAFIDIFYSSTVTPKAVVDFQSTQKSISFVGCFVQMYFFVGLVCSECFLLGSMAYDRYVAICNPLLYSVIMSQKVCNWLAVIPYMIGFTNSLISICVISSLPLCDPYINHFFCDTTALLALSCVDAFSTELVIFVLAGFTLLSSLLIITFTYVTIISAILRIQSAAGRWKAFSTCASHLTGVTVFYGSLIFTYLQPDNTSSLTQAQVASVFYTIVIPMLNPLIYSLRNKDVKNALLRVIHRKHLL
Procedure, shortened: as §1

[4] = biological target: T4, UniProt B2RVX8
T4 sequence (whole entry): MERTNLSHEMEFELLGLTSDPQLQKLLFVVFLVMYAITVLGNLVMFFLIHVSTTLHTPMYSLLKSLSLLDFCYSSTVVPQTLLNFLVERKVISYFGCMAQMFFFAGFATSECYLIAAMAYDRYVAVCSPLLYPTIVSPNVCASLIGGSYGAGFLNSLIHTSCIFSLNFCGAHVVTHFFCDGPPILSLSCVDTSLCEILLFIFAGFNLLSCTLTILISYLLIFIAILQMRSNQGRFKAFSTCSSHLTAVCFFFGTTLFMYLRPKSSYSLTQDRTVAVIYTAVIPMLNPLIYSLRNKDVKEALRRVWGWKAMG
Procedure, shortened: as §1

[5] = biological target: T5, UniProt E9PVX1
T5 sequence (whole entry): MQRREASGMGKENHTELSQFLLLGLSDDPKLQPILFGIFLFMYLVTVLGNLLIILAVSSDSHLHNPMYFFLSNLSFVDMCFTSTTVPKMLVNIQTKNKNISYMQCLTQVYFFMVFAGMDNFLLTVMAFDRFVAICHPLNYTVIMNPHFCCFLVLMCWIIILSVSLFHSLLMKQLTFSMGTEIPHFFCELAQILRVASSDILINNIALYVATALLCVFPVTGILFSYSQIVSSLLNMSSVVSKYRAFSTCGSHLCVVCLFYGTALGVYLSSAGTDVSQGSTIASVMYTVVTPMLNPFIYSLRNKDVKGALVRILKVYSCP
Procedure, shortened: as §1

[6] = biological target: T6, UniProt E9PX47
T6 sequence (whole entry): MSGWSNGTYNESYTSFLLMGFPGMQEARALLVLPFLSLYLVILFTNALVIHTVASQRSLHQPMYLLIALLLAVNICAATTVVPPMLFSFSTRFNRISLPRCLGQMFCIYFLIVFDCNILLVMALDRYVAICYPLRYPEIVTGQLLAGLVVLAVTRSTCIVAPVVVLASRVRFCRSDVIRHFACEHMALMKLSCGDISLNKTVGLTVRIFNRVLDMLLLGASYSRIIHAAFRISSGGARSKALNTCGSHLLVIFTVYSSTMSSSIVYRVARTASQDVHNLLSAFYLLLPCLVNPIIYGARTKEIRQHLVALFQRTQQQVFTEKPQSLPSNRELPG
Procedure, shortened: as §1

[7] = biological target: UniProt A2AVA9
UniProt A2AVA9, sequence (A2AVA9 as listed by the source): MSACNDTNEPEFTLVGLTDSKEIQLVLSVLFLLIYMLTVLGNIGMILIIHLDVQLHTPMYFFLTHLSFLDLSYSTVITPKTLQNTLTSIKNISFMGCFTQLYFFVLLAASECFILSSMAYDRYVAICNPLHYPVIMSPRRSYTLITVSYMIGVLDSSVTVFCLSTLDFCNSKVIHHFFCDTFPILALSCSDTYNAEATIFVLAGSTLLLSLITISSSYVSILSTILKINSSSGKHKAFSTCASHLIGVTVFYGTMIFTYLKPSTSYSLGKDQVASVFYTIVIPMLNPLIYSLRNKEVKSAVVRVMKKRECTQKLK
Procedure, shortened: as §1

[8] = biological target: UniProt A2AVC3
UniProt A2AVC3, sequence (A2AVC3 as listed by the source): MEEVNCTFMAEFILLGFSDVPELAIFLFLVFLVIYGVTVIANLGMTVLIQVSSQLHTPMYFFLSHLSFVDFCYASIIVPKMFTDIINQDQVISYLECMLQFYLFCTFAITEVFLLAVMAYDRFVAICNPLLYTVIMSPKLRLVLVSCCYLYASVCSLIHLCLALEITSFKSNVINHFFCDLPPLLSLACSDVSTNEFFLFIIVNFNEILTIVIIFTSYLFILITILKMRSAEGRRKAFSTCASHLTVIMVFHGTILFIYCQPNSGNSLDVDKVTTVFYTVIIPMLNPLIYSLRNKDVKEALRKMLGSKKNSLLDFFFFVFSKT
Procedure, shortened: as §1

[9] = biological target: UniProt E9PXH6
UniProt E9PXH6, sequence (E9PXH6 as listed by the source): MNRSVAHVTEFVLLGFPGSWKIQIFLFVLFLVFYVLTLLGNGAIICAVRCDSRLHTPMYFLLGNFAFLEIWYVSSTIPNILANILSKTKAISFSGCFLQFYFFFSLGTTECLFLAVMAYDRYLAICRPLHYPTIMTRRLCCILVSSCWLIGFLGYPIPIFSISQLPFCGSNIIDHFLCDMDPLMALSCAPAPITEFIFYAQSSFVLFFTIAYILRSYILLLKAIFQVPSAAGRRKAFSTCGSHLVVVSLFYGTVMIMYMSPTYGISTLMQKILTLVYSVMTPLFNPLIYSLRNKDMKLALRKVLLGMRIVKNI
Procedure, shortened: as §1

[10] = biological target: T7, UniProt E1BM68
T7 sequence (whole entry): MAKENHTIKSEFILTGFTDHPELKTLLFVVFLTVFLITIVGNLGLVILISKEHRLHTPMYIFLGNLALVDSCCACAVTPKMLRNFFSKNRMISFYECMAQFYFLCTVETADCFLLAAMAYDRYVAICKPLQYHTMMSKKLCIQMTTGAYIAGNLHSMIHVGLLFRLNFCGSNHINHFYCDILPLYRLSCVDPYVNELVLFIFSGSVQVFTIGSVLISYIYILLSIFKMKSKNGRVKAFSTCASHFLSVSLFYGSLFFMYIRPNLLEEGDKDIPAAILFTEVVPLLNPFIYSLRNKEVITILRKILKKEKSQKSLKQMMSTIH
Procedure, shortened: as §1

Measured: odorant receptor agonist call

CCCCCCC(C)=O
inactive: [1] | [2] | [3] | [4] | [5]

CCCCC(=O)O
inactive: [1] | [2] | [3] | [4] | [5] | [6]

CC(=O)Oc1ccccc1
inactive: [1] | [2] | [3] | [4] | [5]

CCCCCCCCC(=O)O
inactive: [1] | [2] | [3] | [4] | [5] | [6]

CCC(=O)C(=O)CC
inactive: [1] | [2] | [3] | [4] | [5]

CCCCCOC(=O)CCCCC
inactive: [1] | [2] | [3] | [4] | [5]

c1ccccc1
inactive: [1] | [2] | [3] | [4] | [5]

CC12CCC(CC1=O)C2(C)C (centres undefined)
inactive: [1] | [2] | [3] | [4] | [5]

CC(C)=CCCC(C)CCO (centres undefined)
inactive: [1] | [2] | [3] | [4] | [5]

C=C(C)C1CCC(C)C(=O)C1 (centres undefined)
inactive: [1] | [2] | [3] | [4] | [5]

O=C1CCOc2ccccc21
active: [7] | [3] | [9]
inactive: [1] | [2] | [8] | [4] | [5]

CCCCOC=O
inactive: [1] | [2] | [3] | [4] | [5]

CCCCCC1=C(C)CCC1=O
inactive: [1] | [2] | [3] | [5]
active: [4]

CCCCCCCO
inactive: [1] | [2] | [3] | [4] | [5] | [6]

CC(=O)OCC=C(C)C
inactive: [1] | [2] | [3] | [4] | [5]

CCCCCCO
inactive: [1] | [2] | [3] | [4] | [5] | [6]

CC(=O)OCc1ccccc1
inactive: [1] | [2] | [3] | [4] | [5]

CCCCCC=O
inactive: [1] | [2] | [3] | [4] | [5]

CCOC(=O)C(C)C
inactive: [1] | [2] | [3] | [4] | [5]

CCCCCCCCCC(=O)[O-].[H+]
inactive: [3] | [4] | [6]

Cc1ccccc1OC(=O)C(C)C
inactive: [1] | [2] | [5]

CCCCCCCCOC=O
inactive: [1] | [2] | [5]

C=CC(=C)CCC=C(C)CCC=C(C)C
inactive: [1] | [2] | [5]

C=C(C)C1CCC2(C)OC2C1 (centres undefined)
inactive: [1] | [2] | [5]

CCCCCOC(=O)CCC
inactive: [1] | [2] | [5]

CCOC(=O)CC(C)C
inactive: [1] | [2] | [5]

C=C1C2CCC(C2)C1(C)C (centres undefined)
inactive: [1] | [2] | [5]

CC=Cc1ccc(OC)cc1
inactive: [1] | [2] | [5]

O=C(O)C1CCC1
inactive: [1] | [2] | [5]

CCc1ccc(O)cc1
inactive: [1] | [2] | [5]

CCCCCCCCCCOC(C)=O
inactive: [1] | [2] | [5]

COc1ccccc1
inactive: [1] | [2] | [5]

Cc1c(C)c(C)c(C=O)c(C)c1C
inactive: [1] | [2] | [5]

OCCc1ccccc1
inactive: [1] | [2] | [5]

CCC=CCCCCC=O
inactive: [1] | [2] | [5]

CCC=CCCC=CC=O
inactive: [1] | [2] | [5]

CC(C)CS
inactive: [1] | [2] | [5]

CCCO
inactive: [1] | [2] | [5]

C=CC(C)=CCC=C(C)CCC=C(C)C
inactive: [1] | [2] | [5]

CCCCCCCCC=CC=O
inactive: [1] | [2] | [5]

CC(=O)OCCc1ccccc1
inactive: [1] | [2] | [5]

Cc1occc1SSc1ccoc1C
inactive: [1] | [2] | [5]

CCCCCCC(=O)OCCCC
inactive: [1] | [2] | [5]

CSSCc1ccco1
inactive: [1] | [2] | [5]

C=C(CC)CCCC(C)(C)O
inactive: [1] | [2] | [5]

CCCCCC(C=O)=Cc1ccccc1
inactive: [1] | [2] | [5]

O=C(O)CCCCCBr
inactive: [1] | [2] | [5]

Cc1ccc2c(c1)OCC(=O)CO2
inactive: [1] | [2] | [5]

CSSSC
inactive: [1] | [2] | [5]

CCCCCCC=CC=O
inactive: [1] | [2] | [5]

Cc1ccc(OC(=O)C(C)C)cc1
inactive: [1] | [2] | [5]

CC(C)=CCCC(C)=CCOC(=O)C(C)C
inactive: [1] | [2] | [5]

O=C(O)CCCCCCCCC(=O)O
inactive: [1] | [2] | [5]

CCCCCCC(C)O (centres undefined)
inactive: [1] | [2] | [5]

CC(CC=O)CCCC(C)(C)O (centres undefined)
inactive: [1] | [2] | [5]

C1CCOCC1
inactive: [1] | [2] | [5]

Cc1ccc(C(C)C)cc1
inactive: [1] | [2] | [5]

CCCCOC(=O)CCC
inactive: [6]

CCC(C(=O)O)c1ccccc1 (centres undefined)
inactive: [3] | [4]

CCCCCO
inactive: [3] | [4]

CCc1cnc(C)c(C)n1
inactive: [10]

CCCCC=O
inactive: [1] | [2] | [5] | [6]

CC(=O)c1nccnc1C
active: [10]

CC1CCc2nccnc21 (centres undefined)
active: [10]

Cc1cnccn1
active: [10]

COC1=C(C)OC(C)C1=O (centres undefined)
inactive: [10]

CC1=NC(C)C(C)S1 (centres undefined)
active: [10]

OCC=Cc1ccccc1
inactive: [1] | [2] | [5]

CCCCCCCC(=O)[O-].[H+]
inactive: [3] | [4] | [6]

CCCC(C)C(=O)OCC (centres undefined)
inactive: [1] | [2] | [5]

CCc1nccnc1C(C)=O
active: [10]

CCCCCCC(=O)[O-].[H+]
inactive: [3] | [4] | [6]

C=Cc1cnccn1
active: [10]

CC1CC=CCCCCCCCCCC(=O)C1 (centres undefined)
inactive: [1] | [2] | [5]

O=c1ccc2ccccc2o1
inactive: [8] | [4]
active: [7] | [3] | [9]

Cc1cncc(C)n1
active: [10]

O=C([O-])CCCCCCCC(=O)[O-].[H+].[H+]
inactive: [1] | [2] | [5]
active: [6]

Cc1cnc(C)cn1
active: [10]

CCCCOC(=O)C(C)OC(=O)CCC (centres undefined)
inactive: [3] | [4]

CCCCCC(C)O (centres undefined)
inactive: [1] | [2] | [5]

CC(C)CCN
inactive: [1] | [2] | [5]

CC(=O)C=CC1=C(C)CCCC1(C)C
inactive: [1] | [2] | [5]

CC(=O)OCc1ccc2c(c1)OCO2
inactive: [1] | [2] | [5]

CC1CCC(C(C)C)C(=O)C1 (centres undefined)
inactive: [1] | [2] | [5]

CC(=O)c1cnccn1
active: [10]

CCc1nccnc1OC
active: [10]

Cc1nccnc1C
active: [10]

OCCCCCCCCCO
inactive: [1] | [2] | [5]

CCCC(C)=O
inactive: [3] | [4] | [6]

Cc1cnc(C)c(C)n1
active: [10]

COc1nccnc1CC(C)C
active: [10]

CCCC=O
inactive: [1] | [2] | [5]

CCc1nccnc1C
active: [10]

CC(C)=C1CCC(C)CC1=O (centres undefined)
inactive: [1] | [2] | [5]
